The results in this text go back to ChEMBL document CHEMBL1137577, “Inhibitors of the interaction of a thyroid hormone receptor and coactivators: preliminary structure-activity relationships” (J Med Chem, 2007).

The subject of one series is ARO. Briefly: Cytotoxicity against human ARO cells after 48 hrs by MTS assay. The series is classed as functional. The settings on record: Homo sapiens, ARO, 48 h; read-out: LD50 (the source's name).
Series [1] concerns the target T1, Thyroid hormone receptor beta (Homo sapiens, UniProt P10828).
T1 sequence (P10828 whole entry): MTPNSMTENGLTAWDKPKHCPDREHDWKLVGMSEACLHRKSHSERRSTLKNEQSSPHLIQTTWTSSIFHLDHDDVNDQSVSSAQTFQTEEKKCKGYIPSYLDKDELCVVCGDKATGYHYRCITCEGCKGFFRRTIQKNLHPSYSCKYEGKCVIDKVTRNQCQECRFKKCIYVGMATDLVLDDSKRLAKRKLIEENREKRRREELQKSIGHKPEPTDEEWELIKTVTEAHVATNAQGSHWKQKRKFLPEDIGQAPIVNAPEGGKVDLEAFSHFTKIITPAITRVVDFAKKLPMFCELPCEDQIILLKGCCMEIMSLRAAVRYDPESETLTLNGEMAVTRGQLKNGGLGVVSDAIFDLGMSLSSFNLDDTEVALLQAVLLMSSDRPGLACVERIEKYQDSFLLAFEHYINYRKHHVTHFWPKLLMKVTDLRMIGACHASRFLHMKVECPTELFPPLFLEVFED
Briefly: Displacement of labeled SRC2-2 from human TRbeta expressed in BL21 (DE3) cells FP assay. In kind it is cell-based. An outline of the steps:
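Competitive fluorescence polarization. Assay liquid was PBS containing 5% DMSO. For TRβ, hTRβ1 LBD (His6, T209-D461) was expressed in BL21 (DE3).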

A short description of another series: physchem. As to conditions: PBS.
Series [2] in a line: Permeability across artificial membrane at pH 7.4 by PAMPA assay. (In general: The PAMPA barrier holds no transporters, so it reflects passive diffusion.)
The subject of another series is U2OS. Briefly: Cytotoxicity against human U2OS cells after 48 hrs by MTS assay. In kind it is functional. The settings on record: Homo sapiens, U2OS, 48 h; read-out: LD50 (the source's name). (Tetrazolium assays rely on reduction of a dye to a coloured formazan, in cell work by metabolically active cells.)
In series [3] the target is T2, Thyroid hormone receptor alpha (Homo sapiens, UniProt P10827).
T2 sequence (P10827 whole entry): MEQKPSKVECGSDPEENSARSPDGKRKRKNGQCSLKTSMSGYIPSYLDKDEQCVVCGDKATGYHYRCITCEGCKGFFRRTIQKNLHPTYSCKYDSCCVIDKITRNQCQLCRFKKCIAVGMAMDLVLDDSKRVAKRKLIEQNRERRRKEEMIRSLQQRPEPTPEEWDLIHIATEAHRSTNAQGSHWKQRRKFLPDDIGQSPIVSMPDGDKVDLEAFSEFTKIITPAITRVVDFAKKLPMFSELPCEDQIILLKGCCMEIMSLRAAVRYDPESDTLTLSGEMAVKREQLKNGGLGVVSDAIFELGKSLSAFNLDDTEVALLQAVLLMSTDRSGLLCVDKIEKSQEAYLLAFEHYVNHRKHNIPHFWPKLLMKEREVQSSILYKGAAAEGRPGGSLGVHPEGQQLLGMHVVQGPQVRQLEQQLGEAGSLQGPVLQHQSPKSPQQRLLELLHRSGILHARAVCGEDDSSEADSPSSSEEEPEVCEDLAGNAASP
Briefly: Displacement of labeled SRC2-2 from human TRalpha by FP assay.

Values after ≈ are worked out from the molar mass of the structure shown.

The IC50 is the point on the concentration scale where inhibition reaches its midpoint. Low readings indicate higher potency, high ones lower potency. Broadly, the solubility is the dissolved amount per volume that the medium holds. Broadly, the Papp is the rate of passage across a membrane or cell layer, normalised by area and donor concentration. A low value points to slow passage. Regarding `CCCCCCc1ccc(C(=O)CCNCCC)cc1`, the results for the CC50 in the series on ARO and in the series on U2OS were 107 µM and 160 µM, respectively. Besides, the values for the IC50 in series [1] and in series [3] were 15.2 µM and 25.8 µM, respectively. In “physchem”, this compound came in with a solubility of 354 µM (≈ 97.5 µg/mL). This compound yielded a Papp in series [2] of 254 ×10⁻⁶ cm/s.

Consider `C/C=C/C(=O)Nc1ccc(CCCCCC)cc1`, for which the CC50 with ARO and in the series on U2OS was greater than 200 µM throughout. Besides, the IC50 in series [1] and in series [3] was greater than 100 µM each time. The same compound displayed a solubility in the series “physchem” of 42 µM (≈ 10.3 µg/mL). The compound also gave a Papp in series [2] of 432 ×10⁻⁶ cm/s.

Consider `C#CC(=O)Oc1ccc(CCCCCC)cc1`, for which the CC50 in the series with ARO came to 7.9 µM; in the series with U2OS, 13.9 µM. Moreover, the IC50 was found to be 6.2 µM in series [1] and 16.7 µM in series [3]. Further, in the series “physchem”, the concentration in solution (solubility) came to 18 µM (≈ 4.15 µg/mL). Moreover, the Papp in series [2] was 21 ×10⁻⁶ cm/s.

For the compound `CCCCCCc1ccc(C(=O)CCCBr)cc1`, the results for the CC50 with ARO and in the series with U2OS were 28.7 µM and 25.3 µM, respectively. For the same compound, the IC50 in series [1] and in series [3] was greater than 100 µM throughout. For the same compound, the solubility in “physchem” turned out to be 26 µM (≈ 8.09 µg/mL). The same compound returned a Papp in series [2] of 58 ×10⁻⁶ cm/s.
